Results on one compound are retold here after ChEMBL document CHEMBL1158474, “Focus on the controversial activation of human iNKT cells by 4-deoxy analogue of KRN7000” (J Med Chem, 2009).

As usually defined, the EC50 is the concentration needed to bring the measured effect to its halfway point.

For assay [1], the system named is Mus musculus. Nature of the assay: Regulation of immune response in C57BL/6J mouse assessed as induction of NKT cell cytokine response-related IL2 secretion at 10 to 1000 ug/kg, ip after 14 hrs by ELISA. Format: functional, organism-based. Background: ELISA stands for enzyme-linked immunosorbent assay.
In assay [2] the test system is Mus musculus. Nature of the assay: Regulation of immune response in C57BL/6J mouse assessed as induction of NKT cell cytokine response-related IL2 secretion at 10 to 1000 ug/kg, ip after 2 hrs by ELISA. It counts as functional, organism-based.
Assay [3] has as its system Mus musculus. As to the kind of experiment: Regulation of immune response in C57BL/6J mouse assessed as induction of NKT cell cytokine response-related IL4 secretion at 100 ug/kg, ip after 4 hrs by ELISA. Format: functional, organism-based. An outline of the steps: (§1)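 Mice were given glycolipid ip at 10, 50, 100 or 1000 μg/kg. Cytokine release kinetics (TNF-α, IL-4, IFN-γ) were followed over time after injection, with sampling that included 4 h and 18 h. Groups were compared statistically (P < 0.05 threshold).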

Assay [4] has as its system Mus musculus. Nature of the assay: Regulation of immune response in C57BL/6J mouse assessed as induction of NKT cell cytokine response-related IFN-gamma secretion at 100 ug/kg, ip after 18 hrs by ELISA. It counts as functional, organism-based. An outline of the steps:
as §1

Assay [5] deals with iNKT. As to the kind of experiment: Effect on immune response in human iNKT cells stimulated by antigen-presenting CD1d-transfected human HeLa cells assessed as induction of IFN-gamma release by ELISA. It counts as functional, cell-based. Summed up:
(§2)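 A human Vα24 iNKT cell line was stimulated for 6 h by CD1d-transfected HeLa cells loaded overnight with increasing glycolipid concentrations. Before loading, the glycolipid was solubilized in DMSO for a couple of hours at 37 °C. Supernatant TNF-α was measured by a cellular assay, and IFN-γ and IL-4 by ELISA. Triplicates were run, and one representative of three experiments is shown. EC50 values were given as mean ± SD.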

Assay [6] relates to Mus musculus. As to the kind of experiment: Regulation of immune response in C57BL/6J mouse assessed as induction of NKT cell cytokine response-related TNFalpha secretion at 100 ug/kg, ip after 4 hrs by ELISA. It counts as functional, organism-based. An outline of the steps: as §1
Assay [7] relates to iNKT. As to the kind of experiment: Effect on immune response in human iNKT cells stimulated by antigen-presenting CD1d-transfected human HeLa cells assessed as induction of TNFalpha release by MTT assay. It counts as functional, cell-based. Summed up: as §2
For orientation: Tetrazolium assays rely on reduction of a dye to a coloured formazan, in cell work by metabolically active cells.

Assay [8] concerns iNKT. As to the kind of experiment: Effect on immune response in human iNKT cells stimulated by antigen-presenting CD1d-transfected human HeLa cells assessed as induction of IL4 release by ELISA. Format: functional, cell-based. An outline of the steps:
as §2

The subject of assay [9] is Mus musculus. Nature of the assay: Regulation of immune response in C57BL/6J mouse assessed as induction of NKT cell cytokine response-related IFN-gamma secretion at 10 to 1000 ug/kg, ip after 2 hrs by ELISA. Format: functional, organism-based.
The test system of assay [10] is Mus musculus. As to the kind of experiment: Regulation of immune response in C57BL/6J mouse assessed as induction of NKT cell cytokine response-related IFN-gamma secretion at 10 to 1000 ug/kg, ip after 14 hrs by ELISA. It counts as functional, organism-based.

Active and inactive are the calls of the source.

Regarding `CCCCCCCCCCCCCCCCCCCCCCCCCC(=O)N[C@@H](CO[C@H]1O[C@H](CO)[C@H](O)[C@H](O)[C@H]1O)C(O)[C@H](O)CCCCCCCCCCCCCC` (single isomer, unassigned) [RGI-7000], the outcome in [1], in assay [2], in assay [3], in [4], in [5] and in [6] was Active. The outcome in assay [8], in assay [9] and in assay [10] was Active. Further, in [7], the EC50 stood at 5 nM.
